Results from PubChem BioAssay AID493081 (Broad Institute, 2011).
Calls of active or inactive are those of the source.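 The calls were made as follows: active = fitted half-maximal dose of growth inhibition at or below ten times the top valid tested dose; inconclusive = flat fit with moderate inhibition, or poor fit quality; inactive = the rest.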

Tested on: C. albicans CaCi-2 + fluconazole, Alamar Blue, 48 h
Assay: growth inhibition of fluconazole-resistant C. albicans, confirmation, CaCi-2 isolate, dry powder retest, no file (AID 493081)
Conditions: not given
Procedure, shortened: (§1)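 Schedule – 48 h at 37 °C, then 2 h dye step · Assay system – Candida albicans clinical isolate CaCi-2, fluconazole-resistant strain · Detection – Alamar Blue fluorescence, excitation 544 nm, emission 590 nm · Reagent – fluconazole at 8 µg/mL throughout the growth period · Read-out – fungal growth from fluorescence, lower signal meaning growth inhibition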

| Structure (SMILES) | AC50 [nM] |
| --- | --- |
| COC(=O)Cn1nc(-c2ccccc2C)c2ccccc21 | 6140 |
| CCN(CC)C(=O)Cn1c2ccccc2c2nc3n(c(=O)c21)CCS3 | 7430 |
| O=C(Cn1c2ccc(F)cc2c2nc3n(c(=O)c21)CCS3)N1CCCCC1 | 413 |
| CC1CCN(C(=O)Cn2c3ccccc3c3nc4n(c(=O)c32)CCS4)CC1 | 1790 |
| O=C(Cn1c2ccc(F)cc2c2nc3n(c(=O)c21)CCS3)N1CCCCCC1 | 629 |
| O=C(Cn1c2ccccc2c2nc3n(c(=O)c21)CCS3)N1CCOCC1 | 1610 |
| O=C(Cn1c2ccc(F)cc2c2nc3n(c(=O)c21)CCS3)N1CCCC1 | 608 |
| COC(=O)Cn1nc(-c2cccc(F)c2)c2ccccc21 | 8120 |
| O=C(Cn1c2ccccc2c2nc3n(c(=O)c21)CCS3)N1CCCC1 | 835 |
| COC(=O)Cn1nc(-c2ccccc2)c2ccccc21 | 1270 |
| COC(=O)Cn1nc(-c2ccc(F)cc2)c2ccccc21 | 8180 |
| O=C(Cn1c2ccccc2c2nc3n(c(=O)c21)CCS3)N1CCCCC1 | 606 |
| CCN(CC)C(=O)Cn1c2ccc(F)cc2c2nc3n(c(=O)c21)CCS3 | 69 |

Tested on: not listed separately
Assay: as above
Conditions: C. albicans CaCi-2 (fluconazole-resistant clinical isolate) + fluconazole, Alamar Blue, 48 h; at 12 µM (top of the series)
Procedure, shortened: as §1

| Structure (SMILES) | activity change, negative = growth inhibition |
| --- | --- |
| CCCCn1nc(-c2ccccc2)c2ccccc21 | 19.1% (inactive) |
| CCC(=O)Cn1nc(-c2ccccc2)c2ccccc21 | -16.1% (inactive) |
| O=C(O)Cn1nc(-c2ccccc2)c2ccccc21 | -9.2% (inactive) |
| COC(=O)Cn1nc(-c2ccccc2)c2ccc(C(F)(F)F)cc21 | -26.8% (inactive) |
| O=C(Cn1nc(-c2ccccc2)c2ccccc21)OC1CCC1 | -23.5% (inactive) |
| COC(=O)CCCn1nc(-c2ccccc2)c2ccccc21 | -23.8% (inactive) |
| O=C1OCCC1n1nc(-c2ccccc2)c2ccccc21 (stereo not given) | -11.6% (inactive) |
| COc1ccc(-c2n[nH]c3ccccc23)cc1 | -24.1% (inactive) |
| O=C(Cn1c2ccccc2c2ccncc21)N1CCCCC1 | -31.9% (inactive) |
| FC(F)(F)c1ccc(-c2n[nH]c3ccccc23)cc1 | -27.3% (inactive) |
| COC(=O)C(C)(C)n1nc(-c2ccccc2)c2ccccc21 | -6.64% (inactive) |
| COC(=O)Cn1nc(-c2ccccc2)c2cccc(C(F)(F)F)c21 | 1.65% (inactive) |
